Shown are actives, neighbours in structure and some others; about 3.4% of the full set was active somewhere.
GPR7 antagonist: human neuropeptides B/W receptor 1 antagonism; P48145; GPR7-expressing cells, fluorescence antagonist assay; inhibition, % at 4.4 µM; 1.1% of 290,000 active; in the data active = inhibition above about 16%, passing the limit was not always enough;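 note: cells stimulated with the agonist NPW; 0% = agonist with vehicle and 100% = vehicle without agonist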
Target sequence (P48145 whole entry, looked up): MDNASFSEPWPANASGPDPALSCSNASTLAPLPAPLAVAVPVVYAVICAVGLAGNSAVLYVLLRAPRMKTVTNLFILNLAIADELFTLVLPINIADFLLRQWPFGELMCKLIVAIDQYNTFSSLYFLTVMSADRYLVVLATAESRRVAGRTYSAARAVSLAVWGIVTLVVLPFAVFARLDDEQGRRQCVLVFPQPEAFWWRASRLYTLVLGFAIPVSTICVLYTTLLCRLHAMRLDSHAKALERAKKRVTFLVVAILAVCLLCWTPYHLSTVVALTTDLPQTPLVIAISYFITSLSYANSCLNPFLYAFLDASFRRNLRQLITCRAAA
zfTRPN1 agonist: zebrafish TRPN1 (NompC) channel agonism | HEK293 zebrafish TRPN1-YFP, Fluo-8 calcium fluorescence; 100% = response to 87 µM carbachol | activation, % at 3 µM | 0.18% of 220,000 active | AID 1424;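 active = activation above its plate's cutoff, the mean activation of test wells on that plate plus 3 SD, cut at about 19% in these data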;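 note: 0% = DMSO alone and 100% = 87 µM carbachol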
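Material: zebrafish TRPN1-YFP in HEK293 cells. Doses: one dose of 3 µM, 0.3% DMSO. Incubation: dye 1 h 37 °C plus 30 min RT. Measured by: intracellular calcium fluorescence with Fluo-8.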
LANA-H2B inh: blocks KSHV LANA binding to histone H2A/H2B; cell-free LANA-H2A/H2B peptide, fluorescence polarization; inhibition, % (no concentration beside the values); AID 2629; 0.6% of 320,000 active; in the data active = inhibition mostly above about 10%, no sharp cut-off; inactive = mostly below about 6.7%
TRPML3 agonist: human mucolipin-3 channel agonism; activation, % at 3 µM; AID 1448; Q8TDD5; 0.29% of 220,000 active; HEK293 TRPML3-YFP, Fluo-8 calcium fluorescence; 100% = the carbachol control signal;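 active = activation above its plate's cutoff, the mean activation of the plate's test wells plus 3 SD, cut at about 12% in these data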;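 note: 0% = DMSO only wells and 100% = carbachol wells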
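Test system: TRPML3-YFP stable HEK293 cells. Doses: single point at 3 µM. Incubation: dye loading 1 h 37 °C then 30 min ambient, 125 s read. Signal: Fluo-8 calcium dye fluorescence, ex 470-495, em 515-575 nm. Measure: percent activation from peak-to-basal fluorescence ratio, scaled between DMSO and carbachol.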
TAAR1 agonist: human TAAR1 agonism; CHO RD-HGA16 TAAR1, Fluo-8 calcium fluorescence; vehicle wells 0%, saturating PEA agonist 100%; 0.99% of 360,000 active; activation, % at 3 µM; Q96RJ0;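 active = activation above the mean activation of all test compounds in the run plus 3 SD, cut at about 38% in these data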
Target sequence (Q96RJ0 whole entry, looked up): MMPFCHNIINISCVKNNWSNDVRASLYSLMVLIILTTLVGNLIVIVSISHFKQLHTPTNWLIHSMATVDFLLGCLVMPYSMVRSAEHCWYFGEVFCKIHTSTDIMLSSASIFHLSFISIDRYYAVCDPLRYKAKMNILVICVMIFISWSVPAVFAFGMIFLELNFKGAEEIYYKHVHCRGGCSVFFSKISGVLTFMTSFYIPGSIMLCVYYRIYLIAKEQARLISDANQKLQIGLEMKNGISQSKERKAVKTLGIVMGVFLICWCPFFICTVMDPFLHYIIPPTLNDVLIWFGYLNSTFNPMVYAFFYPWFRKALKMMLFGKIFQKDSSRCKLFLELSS
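Test system: RD-HGA16 (CHO) cells co-expressing Gα16 and hTAAR1 | Doses: Single dose, 3 µM | Schedule: 17-24 h seeding, 75 min 37 °C dye, 30 min RT | Evaluation: % activation from peak over basal fluorescence ratio, DMSO-to-PEA scaled | Technique: Kinetic Fluo-8 calcium fluorescence | Benchmarks: Low control DMSO, high control PEA (EC100)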
TAAR1 antagonist: human TAAR1 antagonism; CHO RD-HGA16 TAAR1, Fluo-8 calcium fluorescence, antagonist; inhibition, % at 3 µM; 1.5% of 360,000 active; AID 624466;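 active = inhibition above a per-plate cutoff, the mean inhibition of test compounds on that plate plus 3 SD, cut at about 49% in these data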;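 note: 0% = DMSO plus EC80 beta-PEA response and 100% = DMSO alone without agonist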
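test system = CHO RD-HGA16 cells bearing hTAAR1 | replication = singlicate | controls = DMSO-only wells and EC80 β-PEA-stimulated wells | reagent = EC80 β-phenethylamine stimulus | read-out basis = percent inhibition of PEA-evoked calcium signal, max/basal emission ratio | schedule = seeding 17-24 h prior, 75-min 37 °C, 30-min RT dye loading | signal = kinetic Fluo-8 calcium fluorescence measurement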
TAAR1 ag confirm: confirmation of human TAAR1 agonists; 82% of 2,400 active; shares compounds with TAAR1 agonist; activation, % at 3 µM; CHO RD-HGA16 TAAR1, Fluo-8 calcium fluorescence; scaled: DMSO 0%, maximal phenethylamine 100%; AID 651783;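 active = activation above a cutoff set at the run's mean compound activation plus 3 SD, cut at about 39% in these data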
Ga16 ag counter: counter-screen for TAAR1 agonists: nonselective agonists in parental cells; 50% of 2,400 active; shares compounds with TAAR1 agonist; CHO-Ga16 parental, Fluo-8 calcium fluorescence; normalized to maximal ATP response, DMSO zero; activation, % at 3 µM; AID 651787;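 active = activation above the run cutoff, the mean activation over all tested wells plus 3 SD, cut at about 12% in these data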;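 note: 0% = DMSO wells and 100% = maximal ATP response on the peak over basal ratio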
TAAR1 desens: TAAR1 response desensitization, agonist counter-screen. shares compounds with TAAR1 agonist. CHO RD-HGA16 hTAAR1, Fluo-8 calcium, beta-PEA response inhibition. inhibition, % at 3 µM. 46% of 2,400 active;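 active = inhibition above the run cutoff, the mean inhibition of all test compounds plus 3 SD, cut at about 49% in these data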;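 note: beta-PEA stimulus applied at its EC80; loss of beta-PEA calcium signal after compound pretreatment read as receptor desensitization; 0% = DMSO with beta-PEA at EC80 and 100% = DMSO alone without agonist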
Ga16 antag count: nonselective Ga16 antagonism, counter-screen | 39% of 2,400 active | CHO-Ga16 ATP-induced calcium, Fluo-8 fluorescence | inhibition, % at 3 µM | shares compounds with TAAR1 agonist | AID 651952;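 active = inhibition above the plate's mean compound inhibition plus 3 SD, computed per plate, cut at about 22% in these data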;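 note: 0% = EC80 ATP with DMSO and 100% = DMSO wells without ATP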
The depositor's hits bear a star; x = no result shown.

SMILES | GPR7 antagonist | zfTRPN1 agonist | LANA-H2B inh | TRPML3 agonist | TAAR1 agonist | TAAR1 antagonist | TAAR1 ag confirm | Ga16 ag counter | TAAR1 desens | Ga16 antag count
CC(=O)n1cc(N(C(=O)CCl)c2ccccc2)c2ccccc21 | -7 | 1 | -2 | 1 | 3 | -21 | x | x | x | x
O=C(O/N=C\c1ccc(N2CCCCC2)c([N+](=O)[O-])c1)c1cccc(C(F)(F)F)c1 | -10 | 0 | 3 | 0 | -3 | 10 | x | x | x | x
c1ccc(CN2CN=C(Nc3nc4ccccc4s3)NC2)cc1 | -3 | -1 | 5 | 1 | 2 | 4 | x | x | x | x
Cc1noc(C)c1CSCC(=O)Oc1ccc(N(C)S(=O)(=O)c2ccccc2)cc1 | x | x | 6 | x | 6 | 38 | x | x | x | x
COc1ccc([C@H]2CC(=O)C=C(c3cccc(Br)c3)C2)cc1 | x | x | 0 | x | 6 | 27 | x | x | x | x
OCCNc1nc(NCc2ccccc2)c2ccccc2n1 | -2 | x | -1 | x | 1 | -10 | x | x | x | x
O=C(COc1ccc(F)cc1)NNC(=O)c1cc2ccccc2oc1=O | -10 | 2 | 2 | 0 | x | x | x | 0 | x | 4
COc1ccc(C2(C)NC(=O)N(CC(=O)Nc3cccnc3Cl)C2=O)cc1 (centres undefined) | -8 | x | -7 | x | 17 | -8 | x | x | x | x
COc1ccc(/C=N/NC(=O)c2nnn(-c3nonc3N)c2-c2cccc(OC)c2)cc1 | -13 | x | 1 | x | 149* | 75* | 121* | 86* | 72* | 32*
COc1ccc(-c2cn3c(C)c(C(=O)Nc4ccncc4)sc3n2)cc1 | -1 | 4 | 0 | 2 | 9 | 35 | x | x | x | x
NS(=O)(=O)c1ccc(CCNC(=O)CNCCc2ccccc2)cc1 | -15 | x | -6 | x | 71* | 18 | 90* | 1 | 70* | 4
COc1ccc(CC(=O)NC(=S)Nc2cccc(C)c2)cc1 | x | x | 0 | x | 82* | 49* | 71* | 50* | 52* | 45*
Cc1ccc(OCC(=O)N2CCCC(CO)(CCOc3ccccc3)C2)cc1 (centres undefined) | -11 | x | 1 | x | 1 | -27 | x | x | x | x
Cc1c(C(=O)NCc2ccc3c(c2)OCO3)sc(=O)n1Cc1ccc(-c2ccccc2)cc1 | x | x | x | x | 2 | 30 | x | x | x | x
CCN1C/C(=C/c2sccc2C)c2nc3ccccc3c(C(=O)O)c2C1 | -1 | -1 | 2 | 0 | 2 | -18 | x | x | x | x
C[C@H](CO)N1C[C@H](C)[C@@H](CN(C)C(=O)Nc2ccc(C(F)(F)F)cc2)Oc2c(NC(=O)c3ccncc3)cccc2C1=O | x | x | 0 | x | 1 | -6 | x | x | x | x
Cc1c(Cl)cccc1NC(=O)Cc1ccc([N+](=O)[O-])cc1 | 12 | 2 | 1 | 0 | 56* | 18 | 31 | 17* | 15 | 13
Cc1ccc(OCc2nnc(SCC(=O)Nc3sc(C)c(C)c3C#N)n2C)cc1 | -15 | 0 | 0 | 1 | 54* | 46 | 10 | 2 | 20 | 5
COc1ccccc1C(=O)NNC(=S)NC(=O)c1cc(OC)c(OC)c(OC)c1 | -8 | 3 | 3 | 2 | 30 | 18 | x | x | x | x
c1ccc(-c2cnn3c(-c4ccccc4)c(-c4ccccc4)nc3n2)cc1 | 8 | 1 | x | 3 | 77* | 63* | 100* | 121* | 84* | 82*
CSCC[C@H]1COC[C@@H](Cc2ccccc2)N1c1ccccc1 | x | x | x | x | 1 | -12 | x | x | x | x
COc1ccc(C2CC(=O)CC(=O)C2n2cncn2)cc1 (centres undefined) | -8 | 0 | -5 | 1 | 6 | 0 | x | x | x | x
OC(COC(c1ccc(F)cc1)c1ccc(F)cc1)CN1CCCC(C(F)(F)F)C1 (centres undefined) | -20 | x | 1 | x | 70* | 38 | 79* | 3 | 58* | 14
NC(=O)c1cc(NC(=O)c2cc(Br)c(Br)s2)cc(C(N)=O)c1 | -12 | 0 | 1 | 1 | 3 | -25 | x | x | x | x
CC1=NOC(=O)/C1=C\c1ccc(-c2ccccc2Br)o1 | 13 | -2 | x | 0 | 46* | 75* | 32 | 29* | 56* | 65*
SMILES | GPR7 antagonist | zfTRPN1 agonist | LANA-H2B inh | TRPML3 agonist | TAAR1 agonist | TAAR1 antagonist | TAAR1 ag confirm | Ga16 ag counter | TAAR1 desens | Ga16 antag count
COc1ccc(N2C(=O)c3ccccc3NC(=O)C2C(=O)Nc2ccc3c(c2)OCCO3)cc1 (centres undefined) | x | x | x | x | 4 | 1 | x | x | x | x
CN1CCN(c2ccc(S(=O)(=O)N3CCOCC3)cc2NC(=O)COc2ccc(C#N)cc2)CC1 | x | x | x | x | 4 | 1 | x | x | x | x
C[n+]1c2cc(N)ccc2cc2ccc(N)cc21 | x | x | x | x | 82* | 15 | 103* | 123* | 24 | 42*
Cc1nc(CSc2ccc(Cl)cc2)cc(N2CCOCC2)n1 | -2 | 0 | 5 | 0 | 5 | -4 | x | x | x | x
CCC1=NN2C(=N)/C(=C/c3cc(C)n(Cc4ccccc4)c3C)C(=O)N=C2S1 | -12 | 0 | 0 | 0 | 104* | 91* | 104* | 72* | 95* | 77*
COc1ccc(C(=O)NC(=S)NNC(=O)COc2ccccc2)cc1 | -5 | -1 | 0 | -1 | 46* | -21 | 66* | 52* | 20 | 23*
c1ccc(CC2=NCCN2)cc1 | -10 | 1 | -3 | 0 | 75* | 63* | 92* | 0 | 76* | 6
CCOC(=O)c1cncc(C#CCOC(=O)Nc2ccc(OC(F)(F)F)cc2)c1 | -11 | 1 | -7 | 0 | 51* | 73* | 49* | 32* | 81* | 62*
COc1ccc(OCCCN2CCC(C(O)(c3ccccc3)c3ccccc3)CC2)cc1 | x | x | x | x | 38* | 10 | 43* | 20* | 25 | 22*
CCN(CC)CCCNC(=O)c1cc2cc(Cl)ccc2nc1N | x | x | x | x | 0 | -7 | x | x | x | x
COc1ccc(CNC(=O)Cc2nn(C)c(=O)c3ccccc23)cc1 | 1 | 6 | 4 | 4 | 13 | 3 | x | x | x | x
COc1ccc(Nc2ccc(OC)cc2)cc1 | -1 | -1 | 1 | 0 | 0 | 5 | x | x | x | x
Cc1cc(/C=C2/NC(=O)NC2=O)c(C)n1-c1sc2c(c1C#N)CCCC2 | -7 | -1 | 1 | 0 | 63* | -14 | 46* | 19* | -5 | -2

Bioassay records as filed in PubChem BioAssay.
